Test results taken from publication PMC11253873 (RSC Medicinal Chemistry, 2024).
Values after ≈ are worked out from the molar mass of the structure shown. Values joined by “and” are separate entries in the source; they are usually repeats but may differ in a detail not shown here. Equal entries are not always repeated. Where two headings read alike, the source gives them in different places.

Key:
Mtb H37Rv [1] = conditions: cited from earlier work
Pf3D7 parasites [2] = conditions: read-out: Pf IC50; P. falciparum parasites; cited from earlier work
Mtb H37Rv [3] = experiment: microbe, parasite or virus in culture; format: cell-based, Mycobacterium tuberculosis; conditions: for MIC: Mycobacterium tuberculosis, H37RV, 336 h, read-out: Mtb MIC; for Mtb MIC: value in parentheses, Mtb H37Rv, 2 weeks
MtbDXR = molecular target: T1, MtbDXR (Mycobacterium tuberculosis, UniProt P9WNS1); experiment: DXR enzyme inhibition assay; format: biochemical; conditions: values in parentheses; compound at 100 μM
T1 sequence (P9WNS1 1-413): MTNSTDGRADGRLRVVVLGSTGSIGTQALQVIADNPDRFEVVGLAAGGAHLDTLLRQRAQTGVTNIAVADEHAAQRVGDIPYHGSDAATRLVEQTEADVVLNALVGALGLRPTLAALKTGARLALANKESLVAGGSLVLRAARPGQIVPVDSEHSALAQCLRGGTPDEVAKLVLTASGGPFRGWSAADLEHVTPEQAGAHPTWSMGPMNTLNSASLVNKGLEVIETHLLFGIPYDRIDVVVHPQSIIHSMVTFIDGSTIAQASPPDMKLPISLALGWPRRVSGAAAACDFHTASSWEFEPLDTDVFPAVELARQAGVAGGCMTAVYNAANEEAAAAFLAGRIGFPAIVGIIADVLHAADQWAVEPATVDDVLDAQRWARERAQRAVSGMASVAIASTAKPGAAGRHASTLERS

Pf3D7 parasites [4] = experiment: P. falciparum growth inhibition assay; format: cell-based, Plasmodium falciparum; conditions: read-out: Pf IC50, 3 days, PicoGreen DNA content
Outline: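 Asynchronous cultures of wild-type 3D7 and fosmidomycin-resistant had1 strain E1-C12 are kept at 2% hematocrit in supplemented RPMI-1640 with 0.5% Albumax, under 5% O2/5% CO2/90% N2 at 37 °C. Parasites are diluted to 0.5% parasitemia and exposed to 1.2 nM–492.4 μM test compound from the start. After 3 days, DNA is read with PicoGreen (ex 485/em 528 nm). IC50 comes from a 4-parameter nonlinear fit. Technical duplicates, biological triplicate.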

PfDXR = molecular target: T2, PfDXR (Plasmodium falciparum, UniProt Q8IKG4); experiment: DXR enzyme inhibition assay; format: biochemical; conditions: values in parentheses; compound at 100 μM
T2 sequence (Q8IKG4 73-488): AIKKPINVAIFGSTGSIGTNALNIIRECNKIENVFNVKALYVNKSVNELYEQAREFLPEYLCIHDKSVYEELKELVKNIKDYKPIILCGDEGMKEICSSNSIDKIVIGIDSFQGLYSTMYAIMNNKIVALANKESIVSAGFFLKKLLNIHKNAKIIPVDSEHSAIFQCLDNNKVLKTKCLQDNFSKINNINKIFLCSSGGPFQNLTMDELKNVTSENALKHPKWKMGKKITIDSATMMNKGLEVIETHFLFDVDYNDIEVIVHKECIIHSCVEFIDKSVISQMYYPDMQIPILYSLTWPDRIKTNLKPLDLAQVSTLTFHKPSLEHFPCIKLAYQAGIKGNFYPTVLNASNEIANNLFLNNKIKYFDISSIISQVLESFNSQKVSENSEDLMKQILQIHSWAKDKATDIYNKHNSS

In the case of `O=CN(O)CCCP(=O)(O)O` [1(Fos), Fosmidomycin], the “Mtb MIC” value (Mtb H37Rv [1]) is listed as >500 μg mL^−1 and >500 (ref. [34]) μg mL^−1.

For `CC(=O)N(O)CCCP(=O)(O)O` [2(FR), FR900098], the IC50 (Pf3D7 parasites [2]) is given as 0.511 µM and the “Mtb MIC” value (Mtb H37Rv [1]) is given as >500 μg mL^−1 and >500 (ref. [34]) μg mL^−1.

In the case of `CC(=O)N(CCC(c1ccc(Cl)c(Cl)c1)P(=O)(O)O)OCc1ccc2ccccc2c1.N.N` (stereo not drawn) [Compound 6c], the MIC (Mtb H37Rv [3]) is reported as 12.5 µg/mL.

Work on `CC(=O)N(CCC(c1ccc(Cl)c(Cl)c1)P(=O)(O)O)OCc1ccc(-c2ccc(C(C)C)cc2)cc1.N.N` (stereo not drawn) [Compound 6i] yielded an MIC (Mtb H37Rv [3]) of 25 µg/mL.

For `CC(=O)N(O)CCC(c1ccc(Cl)c(Cl)c1)P(=O)(OCOC(=O)C(C)(C)C)OCOC(=O)C(C)(C)C` (stereo not drawn) [Compound 7a, ({[1-(3,4-Dichlorophenyl)-3-(N-hydroxyacetamido)propyl]({[(2,2-dimethylpropanoyl)oxy]methoxy})phosphoryl}oxy)methyl 2,2-dimethylpropanoate], the MIC (Mtb H37Rv [3]) was 4.6 µg/mL (≈ 8.06 µM).

Work on `CC(=O)N(CCC(c1ccc(Cl)c(Cl)c1)P(=O)(OCOC(=O)C(C)(C)C)OCOC(=O)C(C)(C)C)OCc1ccccc1` (stereo not drawn) [Compound 7b, [({3-[N-(Benzyloxy)acetamido]-1-(3,4-dichlorophenyl)propyl}({[(2,2-dimethylpropanoyl)oxy]methoxy})phosphoryl)oxy]methyl 2,2-dimethylpropanoate] yielded an MIC (Mtb H37Rv [3]) of 6.25 µg/mL (≈ 9.46 µM).

With `CC(=O)N(CCC(c1ccc(Cl)c(Cl)c1)P(=O)(OCOC(=O)C(C)(C)C)OCOC(=O)C(C)(C)C)OCc1ccc2ccccc2c1` (stereo not drawn) [Compound 7c, ({[1-(3,4-Dichlorophenyl)-3-{N-[(naphthalen-2-yl)methoxy]acetamido}propyl]({[(2,2-dimethylpropanoyl)oxy]methoxy})phosphoryl}oxy)methyl-2,2-dimethylpropanoate] the MIC (Mtb H37Rv [3]) was 6.25 µg/mL (≈ 8.8 µM).

In the case of `CC(=O)N(CCC(c1ccc(Cl)c(Cl)c1)P(=O)(OCOC(=O)C(C)(C)C)OCOC(=O)C(C)(C)C)OC(C)c1ccccc1` (stereo not drawn) [Compound 7e, ({[1-(3,4-Dichlorophenyl)-3-[N-(1-phenylethoxy)acetamido]propyl]({[(2,2-dimethylpropanoyl)oxy]methoxy})phosphoryl}oxy) methyl 2,2-dimethylpropanoate], the MIC (Mtb H37Rv [3]) is reported as 9.4 µg/mL and 13.9 µM.

In the case of `CC(=O)N(CCC(c1ccc(Cl)c(Cl)c1)P(=O)(OCOC(=O)C(C)(C)C)OCOC(=O)C(C)(C)C)OCc1ccc(C(C)C)cc1` (stereo not drawn) [Compound 7f, ({[1-(3,4-Dichlorophenyl)-3-(N-{[4-(propan-2-yl)phenyl]methoxy}acetamido)propyl]({[(2,2-dimethylpropanoyl)oxy]methoxy})phosphoryl}oxy) methyl 2,2-dimethylpropanoate], the MIC (Mtb H37Rv [3]) is reported as 12.5 µg/mL (≈ 17.8 µM).

Work on `CC(=O)N(CCC(c1ccc(Cl)c(Cl)c1)P(=O)(OCOC(=O)C(C)(C)C)OCOC(=O)C(C)(C)C)OCCCCc1ccccc1` (stereo not drawn) [Compound 7g, ({[1-(3,4-Dichlorophenyl)-3-[N-(4-phenylbutoxy)acetamido]propyl]({[(2,2-dimethylpropanoyl)oxy]methoxy})phosphoryl}oxy) methyl 2,2-dimethylpropanoate] yielded an MIC (Mtb H37Rv [3]) of 12.5 µg/mL (≈ 17.8 µM).

In the case of `CC(=O)N(CCC(c1ccc(Cl)c(Cl)c1)P(=O)(OCOC(=O)C(C)(C)C)OCOC(=O)C(C)(C)C)OCc1ccc(Br)cc1` (stereo not drawn) [Compound 7h, {[(3-{N-[(4-Bromophenyl)methoxy]acetamido}-1-(3,4-dichlorophenyl)propyl)({[(2,2-dimethylpropanoyl)oxy]methoxy})phosphoryl]oxy}methyl 2,2-dimethylpropanoate], the MIC (Mtb H37Rv [3]) is reported as 6.25 µg/mL (≈ 8.45 µM).

`CC(=O)N(CCC(c1ccc(Cl)c(Cl)c1)P(=O)(OCOC(=O)C(C)(C)C)OCOC(=O)C(C)(C)C)OCc1ccc(-c2ccc(C(C)C)cc2)cc1` (stereo not drawn) [Compound 7i, ({[1-(3,4-Dichlorophenyl)-3-(N-{[4′-(propan-2-yl)-[1,1′-biphenyl]-4-yl]methoxy}acetamido)propyl]({[(2,2-dimethylpropanoyl)oxy]methoxy})phosphoryl}oxy)methyl 2,2-dimethylpropanoate] gave an MIC (Mtb H37Rv [3]) greater than 100 µg/mL.

`CC(=O)N(CCC(c1ccc(Cl)c(Cl)c1)P(=O)(OCOC(=O)C(C)(C)C)OCOC(=O)C(C)(C)C)OC(C)c1ccc(Cl)cc1` (stereo not drawn) [Compound 7j, ({[1-(3,4-Dichlorophenyl)-3-{N-[1-(4-chlorophenyl)ethoxy]acetamido}propyl]({[(2,2-dimethylpropanoyl)oxy]methoxy})phosphoryl}oxy)methyl 2,2-dimethylpropanoate] showed an MIC (Mtb H37Rv [3]) of 9.4 µg/mL (≈ 13.3 µM).

Compound `CC(=O)N(CCC(c1ccc(Cl)c(Cl)c1)P(=O)(OCOC(=O)C(C)(C)C)OCOC(=O)C(C)(C)C)OC(C)c1ccc(C)cc1` (stereo not drawn) [Compound 7k, ({[1-(3,4-Dichlorophenyl)-3-{N-[1-(4-methylphenyl)ethoxy]acetamido}propyl]({[(2,2-dimethylpropanoyl)oxy]methoxy})phosphoryl}oxy)methyl 2,2-dimethylpropanoate] has an MIC (Mtb H37Rv [3]) of 12.5 µg/mL (≈ 18.2 µM).

Compound `CC(=O)N(CCC(c1ccc(Cl)c(Cl)c1)P(=O)(OCOC(=O)C(C)(C)C)OCOC(=O)C(C)(C)C)OC(C)c1ccc(C(F)(F)F)cc1` (stereo not drawn) [Compound 7m, ({[1-(3,4-Dichlorophenyl)-3-{N-[1-(4-trifluoromethylphenyl)ethoxy]acetamido}propyl]({[(2,2-dimethylpropanoyl)oxy]methoxy})phosphoryl}oxy)methyl 2,2-dimethylpropanoate] has an MIC (Mtb H37Rv [3]) greater than 100 µg/mL.

Compound `CC(=O)N(CCC(c1ccc(Cl)c(Cl)c1)P(=O)(OCOC(=O)C(C)(C)C)OCOC(=O)C(C)(C)C)OC(C)c1ccc(F)cc1` (stereo not drawn) [Compound 7n, ({[1-(3,4-Dichlorophenyl)-3-{N-[1-(4-fluorophenyl)ethoxy]acetamido}propyl]({[(2,2-dimethylpropanoyl)oxy]methoxy})phosphoryl}oxy)methyl 2,2-dimethylpropanoate] has an MIC (Mtb H37Rv [3]) of 4.6 µg/mL (≈ 6.64 µM).

With “Diammonium (3-{N-[(4-bromophenyl) methoxy] acetamido}-1-(3,4-dichlorophenyl) propyl) phosphonate [Compound 6h]” the “Mtb MIC” value (Mtb H37Rv [3]) was greater than 92 µM, the “Mtb DXR percent remaining enzyme activity at 100 μM” value (MtbDXR) was “(72.30) percent” and the IC50 (Pf3D7 parasites [4]) was 67.8 ± 3.57 µM. For the same compound, the “Pf DXR percent remaining enzyme activity at 100 μM” value (PfDXR) was “(53.07) percent”.

In the case of “Diammonium [1-(3,4-dichlorophenyl)-3-[N-(4-phenylbutoxy)acetamido]propyl] phosphonate [Compound 6g]”, the “Mtb MIC” value (Mtb H37Rv [3]) is reported as 3.1 µM, the “Mtb DXR percent remaining enzyme activity at 100 μM” value (MtbDXR) is reported as “(99.10) percent” and the IC50 (Pf3D7 parasites [4]) is reported as 63.3 ± 16.7 µM. The “Pf DXR percent remaining enzyme activity at 100 μM” value (PfDXR) was “(25.64) percent”.

In the case of “Diammonium [3-{acetyl[1-(4-trifluoromethylphenyl)ethoxy]amino}-1-(3,4-dichlorophenyl)propyl] phosphonate [Compound 6m]”, the “Mtb MIC” value (Mtb H37Rv [3]) is reported as greater than 91 µM, the “Mtb DXR percent remaining enzyme activity at 100 μM” value (MtbDXR) is reported as “(59.60) percent” and the IC50 (Pf3D7 parasites [4]) is reported as 79.2 ± 12.1 µM. The “Pf DXR percent remaining enzyme activity at 100 μM” value (PfDXR) was “(74.69) percent”.

With “Diammonium {3-[N-(benzyloxy)acetamido]-1-(3,4-dichlorophenyl)propyl} phosphonate [Compound 6b]” the “Mtb MIC” value (Mtb H37Rv [3]) was greater than 214 µM, the “Mtb DXR percent remaining enzyme activity at 100 μM” value (MtbDXR) was “(34.20) percent” and the IC50 (Pf3D7 parasites [4]) was 31.5 ± 7.85 µM. The “Pf DXR percent remaining enzyme activity at 100 μM” value (PfDXR) was “(26.66) percent”.

For “Diammonium {3-[N-({[1,1′-biphenyl]-4-yl}methoxy)acetamido]-1-(3,4-dichlorophenyl) propyl} phosphonate [Compound 6d]”, the “Mtb MIC” value (Mtb H37Rv [3]) was 23.1 µM, the “Mtb DXR percent remaining enzyme activity at 100 μM” value (MtbDXR) was “(93.90) percent” and the IC50 (Pf3D7 parasites [4]) was 86.4 ± 10.1 µM. For the same compound, the “Pf DXR percent remaining enzyme activity at 100 μM” value (PfDXR) was “(26.97) percent”.

In the case of “[({3-[N-({[1,1′-Biphenyl]-4-yl}methoxy)acetamido]-1-(3,4-dichlorophenyl)propyl}({[(2,2-dimethylpropanoyl)oxy] methoxy}) phosphoryl)oxy] methyl-2,2-dimethylpropanoate [Compound 7d]”, the “Mtb MIC” value (Mtb H37Rv [3]) is reported as 17.0 µM and the IC50 (Pf3D7 parasites [4]) is reported as 8.78 ± 0.92 µM.
